The text below walks through data of ChEMBL document CHEMBL1132627, “Synthesis and biological evaluation of boron-containing polyamines as potential agents for neutron capture therapy of brain tumors” (J Med Chem, 1999).

pIC50: −log10 of the molar value. Where “and” joins values, the source holds several entries; their conditions need not be identical. Equal values may be shown once.

The nature of series [1]: In Vitro Toxicity measured as the conc. required for 50% reduction in SRBabsorbance by F98 glioma cells. It counts as functional, Rattus norvegicus. In a few lines:
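F98 rat glioma cells, 10,000/well in DMEM with 10% FBS, grown overnight at 37 °C, 5% CO2. Then exposed 24 h to varying compound concentrations. Fixed with cold TCA (1 h, 4 °C), stained 20 min with 0.4% SRB in 1% acetic acid, dye solubilized in 10 mM Tris base, A492 read. Six replicates per concentration, expressed as % untreated control; IC50 = 50% reduction.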

Series [2] relates to Mus musculus. The series can be described thus: In vivo biodistribution in mice liver bearing intracerebral GL261 gliomas at the dose of 10 microg of boron/g/day. It is filed as ADME, organism-based. In a few lines:
(§1)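 C57Bl/6 mice implanted stereotactically in brain (2.5–3.0 mm deep) with 10^5 GL261 cells in serum-free DMEM with 1.5% agarose. Polyamine-deficient diet and 2% DFMO water for 3 days, then Alzet pump infusion at 10 μg boron/g per day for 3 days with diet and DFMO continued. Five mice; tissue boron by DCP-AES, mean ± SD.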

Series [3] is described as follows: In vitro cellular uptake by F98 glioma cells after 48 hr incubation in the presence of 5.1 micro g of B/mL media concentration. It is filed as functional, Rattus norvegicus. The method in brief: (§2)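 5×10^6 F98 cells per flask in DMEM with 10% FBS for 24 h. Medium then replaced with compound at the molar concentration matching the stated boron level, and cells held at 37 °C, 5% CO2. Cells washed three times with PBS, detached with trypsin-EDTA and digested in H2SO4/H2O2. Boron in media and cells by DCP-AES; 10^9 cells ≈ 1 g.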

For the next series, the system named is Nucleic Acid. Description: Concentration required to decrease the fluorescence of the ethidium bromide-calf thymus DNA complex by 50%. It is filed as nucleic-acid assay, Bos taurus. In a few lines: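 Calf thymus DNA (10 μg) in 2 mM HEPES, 10 μM EDTA, 9.4 mM NaCl, pH 7.0, with 1.6 μM ethidium bromide. Polyamine added stepwise in aliquots. Fluorescence read at excitation 546 nm and emission 598 nm. IC50 is the concentration that lowers complex fluorescence by 50%.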

Series [4] deals with Mus musculus. The series can be described thus: In vivo biodistribution in mice kidney bearing intracerebral GL261 gliomas at the dose of 10 microg of boron/g/day. It counts as ADME, organism-based. The method in brief:
as §1

The species named for series [5] is Rattus norvegicus. The series can be described thus: In vitro cellular uptake by F98 glioma cells after 24 h incubation in the presence of 5.4 ug of B/mL media concentration. It is filed as functional. In a few lines: as §2
The species entered for series [6] is Rattus norvegicus. Description: In vitro cellular uptake by F98 glioma cells after 48 hr incubation in the presence of 5.4 micro g of B/mL media concentration. It counts as functional. In a few lines: as §2
The species entered for series [7] is Rattus norvegicus. The series can be described thus: In vitro cellular uptake by F98 glioma cells after 48 hr incubation in the presence of 0.5 micro g of B/mL media concentration. It counts as functional. The method in brief:
as §2

For series [8], the species on record is Rattus norvegicus. Description: In vitro cellular uptake by F98 glioma cells after 48 hr incubation in the presence of 5.3 micro g of B/mL media concentration. It is filed as functional. The method in brief:
as §2

For series [9], the species on record is Rattus norvegicus. The series can be described thus: In vitro cellular uptake by F98 glioma cells after 24 h incubation in the presence of 5.3 ug of B/mL media concentration. It is filed as functional. The method in brief:
as §2

Series [10] has as its system Mus musculus. The series can be described thus: In vivo biodistribution in mice blood bearing subcutaneous B16 melanomas at the dose of 10 ug/g. It is filed as ADME, organism-based.
Series [11] in a line: In vitro concentration required for 50% reduction in the uptake of [3H]-TdR by F98 glioma cells. It is filed as functional, Rattus norvegicus.
Series [12] concerns Mus musculus. The series can be described thus: In vivo biodistribution in mice liver bearing subcutaneous B16 melanomas at the dose of 10 ug/g. It is filed as ADME, organism-based.
For series [13], the system named is Mus musculus. Description: In vivo biodistribution in mice kidney bearing subcutaneous B16 melanomas at the dose of 10 ug/g. It is filed as ADME, organism-based.
Series [14] has as its system Mus musculus. Description: In vivo biodistribution in mice muscle bearing subcutaneous B16 melanomas at the dose of 10 ug/g. It counts as ADME, organism-based, Muscle tissue.
Series [15] is filed under the species Rattus norvegicus. The series can be described thus: In vitro cellular uptake by F98 glioma cells after 24 h incubation in the presence of 0.5 ug of B/mL media concentration. It is filed as functional.

Take `Cl.Cl.Cl.NCCCCN(CCCN)Cc1ccc(B(O)O)cc1`: the negative-log IC50 (pIC50) was less than 2.30 in series [1] and 3.94 in the series on Nucleic Acid. Also, the values for the Biodistribution in the series on Mus musculus [2] and in the series with Mus musculus [4] were 22.9 ug of B g-1 and 44 ug of B g-1, respectively. In addition, the Ccellular in [3] was 114 ug of B (g of cells)-1.
As to “3-(2-{4-[(4-Amino-butyl)-(3-amino-propyl)-amino]-butyl}-cyclopropyl)-propane-1,2-diol; trihydrochloride”, the values for the Ccellular (ug of B (g of cells)-1) in the series filed under Rattus norvegicus [5], in the series filed under Rattus norvegicus [6] and in the series filed under Rattus norvegicus [7] were 51, 104 and 9, respectively.
As for “3-[2-(4-{(3-Amino-propyl)-[4-(3-amino-propylamino)-butyl]-amino}-butyl)-cyclopropyl]-propane-1,2-diol hydrochloride”, the figures for the Ccellular (ug of B (g of cells)-1) in the series listed under Rattus norvegicus [8], in the series filed under Rattus norvegicus [9] and in the series listed under Rattus norvegicus [7] were 83, 60 and 20, respectively.
Turning to `NCCCCNCCCN` [SPERMIDINE], the pIC50 in series [1] was less than 4.00; in the series with Nucleic Acid, 3.98.
In the same order, the values of `NCCCNCCCCNCCCN` [SPERMINE] are less than 4.00 and 5.52.
Regarding “N1-(3-Amino-propyl)-N1-(4-cyclopropyl-butyl)-butane-1,4-diamine(B10H10) [listing 1 of 2 here]”, the Biodistribution in the series on Mus musculus [10] was 9.3 ug of B g-1 and 12.5 ug of B g-1; in the series on Mus musculus [12], 74.8 ug of B g-1; in the series on Mus musculus [13] it was 201.3 ug of B g-1; in the series on Mus musculus [14], 9.8 ug of B g-1. Further, the pIC50 is 4.66 in series [11] and 3.83 in the series with Nucleic Acid.
With “N1-(3-Amino-propyl)-N1-(4-cyclopropyl-butyl)-butane-1,4-diamine(B10H10) [listing 2 of 2 here]”, the Ccellular (ug of B (g of cells)-1) in the series filed under Rattus norvegicus [15] stood at 65; in the series listed under Rattus norvegicus [7] it was 43.
In the case of “N*1*-{4-[2-(2-Amino-ethyl)-cyclopropyl]-butyl}-N*1*-(3-amino-propyl)-butane-1,4-diamine; trihydrochloride”, the Ccellular (ug of B (g of cells)-1) in the series filed under Rattus norvegicus [5] worked out at 51; in the series listed under Rattus norvegicus [6] it was 116; in the series filed under Rattus norvegicus [7], 19.
In the case of “N,N'-Bis-(3-amino-propyl)-N-(4-cyclopropyl-butyl)-butane-1,4-diamine hydrochloride”, in the series listed under Rattus norvegicus [7], the Ccellular (ug of B (g of cells)-1) is 64.
Consider “N-{4-[2-(2-Amino-ethyl)-cyclopropyl]-butyl}-N,N'-bis-(3-amino-propyl)-butane-1,4-diamine hydrochloride”, for which the Ccellular (ug of B (g of cells)-1) in the series listed under Rattus norvegicus [8] stood at 229; in the series filed under Rattus norvegicus [9], 82; in the series listed under Rattus norvegicus [7] it was 15.

As usually defined, the pIC50 is the negative decadic logarithm of the IC50, by convention in mol/L. A low value points to a large IC50.
